From paper PMC8099043 (Pharmacology Research & Perspectives, 2021)
Like-named read-outs stand apart in the source and are kept apart here.

What was measured:
[1] = pre-treatment of rats with naringenin for 2 weeks vs control; cited from earlier work
[2] = test system: rivaroxaban metabolism in rat liver microsomes; test: Inhibition of rivaroxaban metabolism by naringenin in rat liver microsomes; format: in vitro ADME, Sprague–Dawley rat; details: Sprague-Dawley, rat, rat liver microsomes, pH 7.4, probe rivaroxaban (10 μM)
In short: (§1)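 Flavonoid test compound and substrate were incubated with rat liver microsomes (1 mg/ml) in 100 mM potassium phosphate, pH 7.4. After 5 min preincubation at 37 °C, 1 mM NADPH (final) started the reaction, which ran 30 min. It was quenched with acetonitrile plus diazepam IS, centrifuged and analysed by UPLC‑MS/MS. IC50 used 10 μM substrate with test compound at 1–100 μM.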

[3] = test system: rivaroxaban metabolism in rat liver microsomes (RLMs); test: as above; format: in vitro ADME, Sprague–Dawley rat; details: RLMs, Lineweaver-Burk plot
In short: as §1

[4] = test system: rat liver microsomes (RLMs); test: Michaelis–Menten kinetics of rivaroxaban metabolism in RLMs; format: in vitro ADME, Sprague–Dawley rat
In short: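 Rat liver microsomes (1 mg/ml, 100 mM potassium phosphate, pH 7.4) were incubated with substrate over nine levels spanning 1–200 μM. Preincubation was 5 min at 37 °C, then 1 mM NADPH (final) started a 30 min reaction. It was stopped with acetonitrile plus diazepam IS, centrifuged, and the supernatant was run on UPLC‑MS/MS (positive ESI, MRM). Km came from a Michaelis–Menten fit; mean ± SD, n = 3.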

[5] = with ticagrelor, rats; cited from earlier work
[6] = format: in vivo, Sprague–Dawley rat
[7] = cited from earlier work
[8] = Control group: rivaroxaban 10 mg/kg oral gavage only, rats, n = 6
[9] = pretreatment of rat with naringenin for 14 days
[10] = 10 mg rivaroxaban in combination with 200 mg ketoconazole once daily
[11] = co-administration with rifampicin
[12] = single-dose rivaroxaban co-administrated with ritonavir

C[C@@H]1CCN(C(=O)CC#N)C[C@@H]1N(C)c1ncnc2[nH]ccc12 [tofacitinib]
increase of AUC of tofacitinib [1]: 1.76 fold

O=C1C[C@@H](c2ccc(O)cc2)Oc2cc(O)cc(O)c21 [naringenin]
IC50 at 30 min [2]: 38.9 µM | inhibition type [3]: mixed inhibition | Ki ([3]; rivaroxaban 5-40 μM, naringenin 0-80 μM): 54.9 µM

O=C(NC[C@H]1CN(c2ccc(N3CCOCC3=O)cc2)C(=O)O1)c1ccc(Cl)s1 [rivaroxaban]
Km ([4]; read-out: Km of rivaroxaban metabolism, rivaroxaban 1-200 μM): 18.4 µM | Vmax of rivaroxaban metabolism ([4]; rivaroxaban 1-200 μM): 4.35 pmol/min/mg | increase of AUC of rivaroxaban [5]: more than twice | increase of Cmax of rivaroxaban [5]: more than twice | AUC(0–t) ([6]; Control group: rivaroxaban 10 mg/kg oral gavage only, rats (abstract)): 2406.28 ± 519.69 µg/h/L | AUC(0–t) [6, 8]: 2406.28 ± 519.69 µg/h/L | AUC(0–∞) [6, 8]: 2438.52 ± 529.29 ng/mL/h | AUC(0–t) ([6]; Experimental group: naringenin 10 mg/kg/day for 2 weeks, then rivaroxaban 10 mg/kg oral, rats (abstract)): 4005.04 ± 1172.76 µg/h/L | Tmax ([6]; male, Sprague-Dawley, rat, plasma, po, 10 mg/kg): 3.4 ± 0.548 h | increase of AUC of rivaroxaban, experimental group vs control [6, 9]: 1.7 times | increase of Cmax of rivaroxaban, experimental group vs control [6, 9]: 1.6 times | increase of AUC of rivaroxaban [7, 10]: 82% | increase of Cmax of rivaroxaban [7, 10]: 53% | reduction of body clearance rate of rivaroxaban [7, 10]: 45% | decrease of AUC of rivaroxaban [7, 11]: 50% | decrease of Cmax of rivaroxaban [7, 11]: 22% | increase of AUC of rivaroxaban [7, 12]: 150% | increase of Cmax of rivaroxaban [7, 12]: 60%
